Activity calls are given as the source filed them. No cut-off for these calls is given here.
Experiments:
[1] = AUCextra in C57BL/6J mouse at 9.103 mg/kg, ip administered as single dose measured up to 24 hrs; type: ADME, organism-based; settings: in vivo
Procedure, shortened: (§1)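 Single intraperitoneal dose in male C57BL/6J mice (12 per route). Tail-vein blood was collected under sodium heparin for plasma, with 3 mice sampled at each pair of times: 0.083/2, 0.25/4, 0.5/8 and 1/24 h. F denotes bioavailability.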

[2] = Toxicity in C57BL/6 mouse assessed as change in liver weight at 50 mg/kg, ip administered as single dose and measured after 15 days (reference value: 1.2 to 1.3 g); type: organism-based; settings: in vivo, 360 h, time 15 day
Procedure, shortened: (§2)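 Female C57BL/6 mice given one IP injection of 100 µL, at 50, 100, 250 or 500 mg/kg in sterile PBS, two mice per dose; PBS-injected controls. Behaviour checked right after and at 30 min. Body weight recorded every 2–3 days for 15 days, then liver, spleen and kidneys weighed.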

[3] = Antitumour activity against mouse wild type MCA-205 cells implanted in C57BL/6 mouse assessed as tumor size by measuring cell killing pretreatment at 2.5 mg/kg, iv administered starting from day 7 post inoculation at five days interval upto 17 days relative to control; type: functional; settings: time <= 17 day
Procedure, shortened: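 Female C57BL/6 mice (6 weeks old) given subcutaneous MCA205 WT fibrosarcoma in the right flank. 2.5 mg/kg given intravenously on days 7, 12 and 17 after inoculation; untreated controls. Tumour area recorded every 3–4 days until ethical endpoints, then tumour size at killing. Groups compared by one-way ANOVA.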

[4] = Antiproliferative activity against mouse MCA-205 cells assessed as decrease in cell viability at 10 uM measured after 72 hrs by MTT based colorimetric assay; type: functional
[5] = Metabolic stability in mouse liver microsomes assessed as parent compound remaining incubated for 45 mins in presence of NADPH by HPLC-MS/MS analysis; type: ADME, Microsome; settings: read-out: Stability
Procedure, shortened: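 Incubation with mouse or human liver microsomes for 45 min, with or without NADPH. Remaining parent compound was quantified over time by HPLC-MS/MS and expressed as % remaining; intrinsic clearance is given in μL/min/mg protein.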

[6] = Stability in mouse plasma assessed as compound remaining incubated up to 2 hrs by HPLC-MS/MS analysis; type: ADME, cell-free; settings: read-out: Stability
Procedure, shortened: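 Incubation in mouse or human plasma for up to 2 h, with compound remaining expressed as a percentage.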

[7] = Plasma protein binding in human assessed as unbound fraction at 2 uM by rapid equilibrium dialysis based LC-MS/MS analysis; type: ADME, cell-free
Procedure, shortened: (§3)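 Binding was measured at 2 μM in triplicate by rapid equilibrium dialysis (8K MWCO). Quantification was by UPLC-MS/MS on a phenyl column in positive ESI MRM mode (m/z 727>567), with an ammonium formate pH 5 / 1,5-DMHA mobile phase at 50 °C. Both unbound fraction (fu) and % bound are reported.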

[8] = Plasma protein binding in human at 2 uM by rapid equilibrium dialysis based LC-MS/MS analysis; type: ADME, cell-free; settings: read-out: PPB (converted); procedure, shortened: as §3
[9] = biological target: Beta-1 adrenergic receptor (Homo sapiens) (UniProt P08588); assay: Antagonist activity at ADRB1 (unknown origin) at 10 uM; type: functional; parameters: scale not given: the % may be the effect or the level left
Procedure, shortened: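 Single-concentration safety screen at 10 μM across a 47-target panel. GPCRs were run in antagonist mode and enzymes in inhibitor mode.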

[10] = Cmax in C57BL/6J mouse at 0.711 mg/kg, iv administered as single dose measured up to 24 hrs; type: ADME, organism-based; parameters: time < 24 hrs, dose 0.711 mg/kg, route iv; settings: in vivo
Procedure, shortened: (§4)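 Single intravenous dose. Mice were male C57BL/6J, 12 per route; tail-vein blood was collected under sodium heparin, with 3 mice sampled at each pair of times (0.083/2, 0.25/4, 0.5/8, 1/24 h). Dogs were male beagles (n=3); jugular blood was collected under K2 EDTA predose and at 0.083, 0.25, 0.5, 1, 2, 4, 6, 8 and 24 h. Plasma was prepared from the samples.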

[11] = Tmax in C57BL/6J mouse at 9.103 mg/kg, ip administered as single dose measured up to 24 hrs; type: ADME, organism-based; settings: in vivo; procedure, shortened: as §1
[12] = Half life in C57BL/6J mouse at 9.103 mg/kg, ip administered as single dose measured up to 24 hrs; type: ADME, organism-based; settings: in vivo; procedure, shortened: as §1
[13] = MRT(0 to t) in Beagle dog at 26.76 mg/kg, iv administered as single dose measured up to 24 hrs; type: ADME, organism-based, Canis lupus familiaris; settings: in vivo; procedure, shortened: as §4
[14] = AUC(0 to t) in C57BL/6J mouse at 9.103 mg/kg, ip administered as single dose measured up to 24 hrs; type: ADME, organism-based; parameters: time < 24 hrs, dose 9.103 mg/kg, route ip; settings: in vivo; procedure, shortened: as §1
[15] = AUCextra in C57BL/6J mouse at 0.711 mg/kg, iv administered as single dose measured up to 24 hrs; type: ADME, organism-based; settings: in vivo; procedure, shortened: as §4
[16] = AUCextra in Beagle dog at 26.76 mg/kg, iv administered as single dose measured up to 24 hrs; type: ADME, organism-based, Canis lupus familiaris; settings: in vivo; procedure, shortened: as §4
[17] = Toxicity in C57BL/6 mouse assessed as change in liver weight at 250 mg/kg, ip administered as single dose and measured after 15 days (reference value: 1.2 to 1.3 g); type: organism-based; settings: in vivo, 360 h, time 15 day; procedure, shortened: as §2
[18] = Toxicity in C57BL/6 mouse assessed as change in spleen weight at 100 mg/kg, ip administered as single dose and measured after 15 days (reference value: 0.1 to 0.2 g); type: organism-based; settings: in vivo, 360 h, time 15 day; procedure, shortened: as §2
[19] = Toxicity in C57BL/6 mouse assessed as change in spleen weight at 250 mg/kg, ip administered as single dose and measured after 15 days (reference value: […]); type: organism-based; settings: in vivo, 360 h, time 15 day; procedure, shortened: as §2
[20] = Toxicity in C57BL/6 mouse assessed as change in kidney weight at 250 mg/kg, ip administered as single dose and measured after 15 days (reference value: 0.3 g); type: organism-based; settings: in vivo, 360 h, time 15 day; procedure, shortened: as §2
[21] = Toxicity in C57BL/6 mouse assessed as change in kidney weight at 500 mg/kg, ip administered as single dose and measured after 15 days (reference value: 0.3 g); type: organism-based; settings: in vivo, 360 h, time 15 day; procedure, shortened: as §2
MCA-205 [22] = assay: Antitumor activity against mouse wild type MCA-205 cells implanted in C57BL/6 mouse assessed as decrease in tumor growth pretreatment at 2.5 mg/kg,iv administered starting from day 7 post inoculation at five days interval upto 17 days relative to control; type: functional, organism-based; settings: time <= 17.0 day
Procedure, shortened: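 MCA205 WT fibrosarcoma cells were inoculated subcutaneously into the right flank of female C57BL/6 mice. Dosing was 2.5 mg/kg iv from day 7 post-inoculation, repeated every 5 days until day 17; controls were untreated. Tumor area was recorded every 3–4 days up to ethical limits, and tumor size was measured at killing. Analysis was by one-way ANOVA.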

MCA-205 [23] = assay: Antitumour activity against mouse wild type MCA-205 cells implanted in C57BL/6 mouse assessed as decrease in tumour growth at 5 mg/kg,IT administered starting from day 7 post inoculation and thrice a week for 2 weeks; type: functional, organism-based
Procedure, shortened: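 MCA205 WT fibrosarcoma cells were inoculated subcutaneously into the right flank of female C57BL/6 mice. Dosing was 5 mg/kg intratumoral, three times per week for two weeks, starting day 7 post-inoculation; controls were untreated. Tumor area was recorded every 3–4 days, and tumor size was measured at killing. Analysis was by one-way ANOVA.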

[24] = Toxicity in C57BL/6 mouse assessed as behavioral changes at 50 to 500 mg/kg, ip and measured upto 30 mins post administration; type: organism-based; settings: in vivo, 0.5 h, dose 50-500 mg/kg; procedure, shortened: as §2

Chain of Beta-1 adrenergic receptor (Homo sapiens) (P08588 whole entry, looked up): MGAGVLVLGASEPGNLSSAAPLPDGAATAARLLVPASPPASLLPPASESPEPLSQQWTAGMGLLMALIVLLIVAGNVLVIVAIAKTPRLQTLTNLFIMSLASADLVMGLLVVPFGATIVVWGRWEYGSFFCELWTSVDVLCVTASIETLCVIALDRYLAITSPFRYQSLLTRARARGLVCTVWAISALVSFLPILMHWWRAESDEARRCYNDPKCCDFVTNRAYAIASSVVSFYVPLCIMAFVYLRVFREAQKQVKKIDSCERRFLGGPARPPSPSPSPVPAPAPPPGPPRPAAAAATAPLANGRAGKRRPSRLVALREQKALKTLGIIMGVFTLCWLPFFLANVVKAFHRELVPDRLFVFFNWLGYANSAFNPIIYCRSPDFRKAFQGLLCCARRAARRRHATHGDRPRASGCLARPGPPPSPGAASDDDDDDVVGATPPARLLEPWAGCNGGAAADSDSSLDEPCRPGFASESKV

COc1ccc(-c2cc(=O)c3c(O)cc(OP(=O)([O-])[O-])c(-c4cc(-c5cc(=O)c6c(O)cc(OP(=O)([O-])[O-])cc6o5)ccc4OC)c3o2)cc1.[Na+].[Na+].[Na+].[Na+]
%AUCextra [1]: 1.3%
Activity [2]: 1 g
Activity [3]: 40%
Activity [4]: 20%
remaining at 0.75 h [5]: 82.3%
remaining at 2 h [6]: 98.1%
fraction unbound at 2 µM [7]: 0.02
fraction unbound at 2 µM [8]: 0.017
Activity [9]: 35%
Cmax [10]: 323 ng/mL
Tmax [11]: 5 min
half-life [12]: 48 min
MRT last at 24 h [13]: 3.8 h
AUC(0-t) at 24 h [14]: 982 ng·h/mL
%AUCextra [15]: 15.2%
%AUCextra [16]: 0.9%
Activity [17]: 0.9 g
Activity [18]: 0.1 g
Activity [19]: 0.1 g
Activity [20]: 0.1 g
Activity [21]: 0.2 g
Activity (MCA-205 [22]): Active
Activity (MCA-205 [23]): Active
Activity [24]: Non-Toxic

Reference: ChEMBL document CHEMBL5154772, “Biological Investigation of a Water-Soluble Isoginkgetin-Phosphate Analogue, Targeting the Spliceosome with In Vivo Antitumor Activity” (J Med Chem, 2022)
